Published values from different studies.
Lines come from different studies, so protocols differ.
Matrix: plasma

CN(C)C(=O)Oc1cc(OC(=O)N(C)C)cc(-c2cc3ccc(O)cc3o2)c1  AUC(0-t) (male rat; oral, 5 mg/kg): 17.7 ng·h/mL
[2H]C([2H])([2H])n1cc2cc(Nc3nc(=O)n(Cc4ncn(C)n4)c(=O)n3Cc3cc(F)c(F)cc3F)c(Cl)cc2n1  AUC(0-t) (male Sprague-Dawley rat; oral, 25 mg/kg): 334000 ng·h/mL
O=C([O-])C(=O)[O-].[NH-][C@@H]1CCCC[C@H]1[NH-].[Pt+4] (relative stereo)  AUC(0-t) (rat; oral, 10 mg/kg): 111 ng·h/mL
Cn1cnc(Cn2c(=O)[nH]/c(=N\c3cc4cn(C)nc4cc3Cl)n(Cc3cc(F)c(F)cc3F)c2=O)n1  AUC(0-t) (male Sprague-Dawley rat; intravenous, 5 mg/kg): 81000 ng·h/mL
COC(=O)C(NC(=O)c1cn(CCCCCF)c2ccccc12)C(C)(C)C (stereo not drawn)  AUC(0-t) (male Sprague-Dawley rat; subcutaneous, 50 µg/kg): 8.61 ng·h/mL
CCC[C@@](N)(CO)CCc1ccc(OCCCCCC(C)C)cc1  AUC(0-t) (rat; oral, 10 mg/kg): 1.44 µM·h
N=c1c2c(-c3ccccc3)c(-c3ccccc3)n(Cc3ccccc3)c2ncn1[C@H]1CC[C@H](O)CC1  AUC(0-inf) (male Sprague-Dawley rat; oral, 2 mg/kg, single dose): 1500 ng·h/mL
Cl.Cl.O=C(CCN1CCCCC1)c1ccc(-c2ccc(C(=O)CCN3CCCCC3)cc2)cc1  AUC(0-t) (Sprague-Dawley rat; oral, 25 mg/kg): 135 ng·h/mL
CCCCCn1nc(C(=O)Nc2cccc3ccccc23)c2ccccc21  AUC(0-inf) (male Long-Evans rat; intraperitoneal, 3 mg/kg): 314 ng·h/mL
[2H]C([2H])(c1cc(F)c(F)cc1F)n1c(=O)n(Cc2ncn(C)n2)c(=O)[nH]/c1=N\c1cc2cn(C)nc2cc1Cl  AUC(0-t) (male Sprague-Dawley rat; intravenous, 5 mg/kg): 78000 ng·h/mL
CC(C)(C)[C@H](NC(=O)[C@H](CCONC(=N)N)NC(=O)Cc1ccc(CNC(=N)N)cc1)C(=O)N[C@@H](CCONC(=N)N)C(=O)NCc1ccc(C(=N)N)cc1  AUC(0-t) (male Sprague-Dawley rat; intraperitoneal, 2.5 mg/kg): 9350 ng·h/mL
CCCCCn1cc(C(=O)Nc2cccc3ccccc23)c2ccccc21  AUC(0-inf) (male Long-Evans rat; intraperitoneal, 3 mg/kg): 5960 ng·h/mL
